Laboratory results from ChEMBL document CHEMBL1764996, “Synthesis and separation of the enantiomers of the neuropeptide S receptor antagonist (9R/S)-3-oxo-1,1-diphenyl-tetrahydro-oxazolo[3,4-a]pyrazine-7-carboxylic acid 4-fluoro-benzylamide (SHA 68)” (J Med Chem, 2011).
Each block holds one compound with its values, some of them ahead of it. Active and inactive are the calls of the source. The rule behind the calls is not given here.

Key:
Type in all cases: functional, cell-based
[1] = target: T1, Neuropeptide S receptor (Mus musculus) (UniProt Q8BZP8); experiment: Agonist activity at mouse NPSR expressed in HEK293 cells assessed as induction of calcium mobilization at up to 10 uM after 30 mins
T1 sequence (whole entry): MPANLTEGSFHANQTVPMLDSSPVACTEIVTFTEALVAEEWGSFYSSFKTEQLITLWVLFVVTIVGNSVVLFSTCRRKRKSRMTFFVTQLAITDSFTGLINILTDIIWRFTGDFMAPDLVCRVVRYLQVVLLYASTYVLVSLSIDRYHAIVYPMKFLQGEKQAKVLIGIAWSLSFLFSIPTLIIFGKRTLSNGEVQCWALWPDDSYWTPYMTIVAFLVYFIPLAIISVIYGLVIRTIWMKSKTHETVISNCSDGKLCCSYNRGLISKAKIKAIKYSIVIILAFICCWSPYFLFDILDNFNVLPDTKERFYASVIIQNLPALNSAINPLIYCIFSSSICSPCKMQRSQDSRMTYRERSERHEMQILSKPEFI
How it was run: (§1)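 HEK293 lines stably expressing human NPSR Ile107 or murine NPSR were grown in DMEM with 10% FBS, 2 mM L-glutamine and hygromycin B (100 mg/L) at 37 °C, 5% CO2. Cells were plated on poly-D-lysine wells and loaded with Fluo-4 AM (3 µM), probenecid 2.5 mM and 0.01% pluronic for 30 min at 37 °C. They were then read in HBSS/20 mM HEPES with probenecid and Brilliant Black on a FlexStation at 37 °C. Peak fluorescence change was taken as % baseline and fitted logistically for potency and maximal effect. Data are mean ± sem, n≥4 in duplicate.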

[2] = target: T1, Neuropeptide S receptor (Mus musculus); experiment: Agonist activity at mouse NPSR expressed in HEK293 cells assessed as induction of calcium mobilization after 30 mins relative to control; how it was run: as §1
[3] = target: T1, Neuropeptide S receptor (Mus musculus); experiment: (§2) Agonist activity at mouse NPSR expressed in HEK293 cells assessed as induction of calcium mobilization after 30 mins; how it was run: as §1
[4] = target: T2, Neuropeptide S receptor (Mus musculus, UniProt Q8BZP8); experiment: as §2; how it was run: as §1
T2 sequence (Q8BZP8 whole entry): T1 sequence (whole entry)

[5] = target: T3, Neuropeptide S receptor (Homo sapiens) (UniProt Q6W5P4); experiment: (§3) Agonist activity at human NPSR Asn107 expressed in HEK293 cells assessed as induction of calcium mobilization after 30 mins
T3 sequence (whole entry): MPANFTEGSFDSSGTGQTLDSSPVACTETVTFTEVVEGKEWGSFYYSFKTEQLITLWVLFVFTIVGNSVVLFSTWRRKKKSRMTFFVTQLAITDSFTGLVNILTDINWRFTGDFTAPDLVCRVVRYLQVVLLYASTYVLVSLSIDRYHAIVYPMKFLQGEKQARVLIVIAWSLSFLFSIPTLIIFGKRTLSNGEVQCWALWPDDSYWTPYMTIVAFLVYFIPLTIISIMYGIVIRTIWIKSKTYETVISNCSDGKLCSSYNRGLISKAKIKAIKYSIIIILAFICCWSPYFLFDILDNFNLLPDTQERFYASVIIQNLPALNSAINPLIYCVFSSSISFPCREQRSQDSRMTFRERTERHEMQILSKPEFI
How it was run: (§4)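 HEK293 cells stably expressing human NPSR Asn107 were kept in DMEM with 10% FBS, 2 mM glutamine and zeocin (100 mg/L) at 37 °C, 5% CO2. Cells were seeded on poly-D-lysine plates and loaded next day with 3 µM Fluo-4 AM, 2.5 mM probenecid and 0.01% pluronic acid for 30 min at 37 °C. Assay buffer was HBSS with 20 mM HEPES, 2.5 mM probenecid and 500 µM Brilliant Black. Fluorescence was read on a FlexStation at 37 °C. Response was the maximal fluorescence change as % of baseline. Potency and maximal effect came from nonlinear regression, with mean ± sem of ≥4 experiments in duplicate.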

[6] = target: T4, Neuropeptide S receptor (Homo sapiens, UniProt Q6W5P4); experiment: as §3; how it was run: as §4
[7] = target: T3, Neuropeptide S receptor (Homo sapiens); experiment: (§5) Agonist activity at human NPSR Ile107 expressed in HEK293 cells assessed as induction of calcium mobilization after 30 mins; how it was run: as §1
[8] = target: T4, Neuropeptide S receptor; experiment: as §5; how it was run: as §1
[9] = target: T3, Neuropeptide S receptor (Homo sapiens); experiment: Agonist activity at human NPSR Ile107 expressed in HEK293 cells assessed as induction of calcium mobilization after 30 mins relative to control; how it was run: as §1
[10] = target: T3, Neuropeptide S receptor (Homo sapiens); experiment: Agonist activity at human NPSR Asn107 expressed in HEK293 cells assessed as induction of calcium mobilization after 30 mins relative to control; how it was run: as §4

Activity [1]: inactive
Compound: O=C(NCc1ccc(F)cc1)N1CCN2C(=O)OC(c3ccccc3)(c3ccccc3)[C@@H]2C1

Activity [1]: inactive
Compound: O=C(NCc1ccc(F)cc1)N1CCN2C(=O)OC(c3ccccc3)(c3ccccc3)[C@H]2C1

Activity [1]: inactive
Compound: O=C(NCc1ccc(F)cc1)N1CCN2C(=O)OC(c3ccccc3)(c3ccccc3)C2C1 (single isomer, unassigned)

Emax [2]: 250%
Activity [3]: Dose-dependent effect
EC50 [4]: 1.07 nM
Compound: H-SFRNGVGSGAKKTSFRRAKQ-OH

Activity [5]: Dose-dependent effect
pEC50 [6]: 9.07
Activity [7]: Dose-dependent effect
pEC50 [8]: 9.17
Emax [9]: 333%
Emax [10]: 316%
Compound: H-SFRNGVGTGMKKTSFQRAKS-OH [NEUROPEPTIDE S]
